This note sets out measurements from ChEMBL document CHEMBL1135477, “Antifungal agents. 10. New derivatives of 1-[(aryl)[4-aryl-1H-pyrrol-3-yl]methyl]-1H-imidazole, synthesis, anti-candida activity, and quantitative structure-analysis relationship studies” (J Med Chem, 2002).

Values after ≈ are worked out from the molar mass of the structure shown.

What all share (assay type): functional
Data set [1] has as its system Candida albicans. The experiment in a line: In vitro antifungal activity against 40 strains of Candida albicans at pH 5.8; value ranges from 128 to >256. The essentials: (§1)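 Broth serial-dilution MIC against 40 clinical C. albicans isolates from hospitalized patients, grown in Sabouraud broth at pH 7.2 or 5.8. Cells were pre-grown 18 h at 37 °C, inoculated at 10³/mL, and read at 24 h, 37 °C. Doubling dilutions ran 0.25–256 μg/mL from a DMSO/water solution. MIC was the lowest concentration with no visible growth against a DMSO/water blank.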

In data set [2] the test system is Candida. The experiment in a line: Tested in vitro for antifungal activity against Candida species. at pH 5.8; (percent of resistant species at 256 ug/mL). In short, it runs like this: (§2)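 Broth serial-dilution test in Sabouraud broth at pH 7.2 or 5.8, against 3 fresh clinical non-albicans isolates (two C. glabrata, one C. krusei). Inocula were 10³/mL, pre-grown 18 h at 37 °C. Compound was twofold-diluted over 0.25–256 µg/mL and read at 24 h, 37 °C for visible growth.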

The subject of data set [3] is Candida. The experiment in a line: Tested in vitro for antifungal activity against Candida species. at pH 7.2; (percent of resistant species at 256 ug/mL). In short, it runs like this:
as §2

Data set [4] relates to Candida albicans. The experiment in a line: In vitro antifungal activity against 40 strains of Candida albicans at pH 5.8. The essentials: as §1
The target in data set [5] is Lanosterol 14-alpha demethylase (Candida albicans (strain SC5314 / ATCC MYA-2876) (Yeast), UniProt P10613). The experiment in a line: Anticandida activity- (MIC90 compound) / (MIC90 bifonazole).
For data set [6], the system named is Candida albicans. The experiment in a line: In vitro antifungal activity against 40 strains of Candida albicans at pH 5.8; (percent of resistant species at 256 ug/mL). The essentials:
(§3)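 Broth serial-dilution test in Sabouraud broth at pH 7.2 or 5.8, against 40 fresh clinical C. albicans isolates from hospitalized patients. Inocula were 10³/mL, pre-grown 18 h at 37 °C in Sabouraud dextrose broth. Compound from a DMSO/water stock was twofold-diluted over 0.25–256 µg/mL. Visible growth was read at 24 h, 37 °C.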

Data set [7] deals with Candida albicans. The experiment in a line: In vitro antifungal activity against 40 strains of Candida albicans at pH 7.2; (percent of resistant species at 256 ug/mL). In short, it runs like this: as §3
Data set [8] has as its system Candida albicans. The experiment in a line: In vitro antifungal activity against 40 strains of Candida albicans at pH 7.2; minimum inhibitory concentration value ranges from 128 to >256. In short, it runs like this:
as §1

The subject of data set [9] is Candida. The experiment in a line: Tested in vitro for antifungal activity at pH 5.8; range is >250. In short, it runs like this: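 Serial two-fold broth dilution was run in Sabouraud broth at pH 5.8 over 0.25–256 µg/mL, against clinical Candida isolates (40 C. albicans; 2 C. glabrata plus 1 C. krusei). Inoculum was 10³/mL after 18 h pre-culture at 37 °C. No visible growth versus a DMSO/water blank was read at 24 h, 37 °C; the range spans per-strain MICs.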

Data set [10] has as its system Candida. The experiment in a line: Tested in vitro for antifungal activity against Candida species. at pH 5.8. The essentials: (§4)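 Liquid serial-dilution MIC against 3 freshly isolated clinical Candida strains (two C. glabrata, one C. krusei) in Sabouraud broth at pH 7.2 or 5.8. Inoculum was 10³/mL after 18 h pre-culture at 37 °C, read at 24 h, 37 °C. Range was 0.25–256 μg/mL. Endpoint was no visible growth versus a DMSO/water blank.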

In data set [11] the test system is Candida. The experiment in a line: Tested in vitro for antifungal activity against Candida species. at pH 7.2. In short, it runs like this:
(§5)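 Fresh clinical isolates (two C. glabrata, one C. krusei) were pre-grown 18 h at 37 °C in Sabouraud dextrose broth. Broth double-dilution was run in Sabouraud broth at pH 5.8 or 7.2 over 0.25–256 µg/mL from a DMSO/water stock, with 10³/mL inoculum.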

Data set [12] concerns Candida albicans. The experiment in a line: In vitro antifungal activity against 40 strains of Candida albicans at pH 7.2. The essentials: as §1
Data set [13] relates to Candida albicans. The experiment in a line: IIn vitro antifungal activity against 40 strains of Candida albicans at pH 7.2; minimum inhibitory concentration (range is from 16 to 256). In short, it runs like this: as §1
In data set [14] the test system is Candida albicans. The experiment in a line: In vitro antifungal activity against 40 strains of Candida albicans at pH 5.8; (range is from 32 to 256). The essentials:
as §1

Data set [15] concerns Candida. The experiment in a line: Tested In vitro for antifungal activity against Candida species. at pH 7.2; (percent of resistant species at 256 ug/mL). The essentials: as §2
For data set [16], the system named is Candida. The experiment in a line: Tested in vitro for antifungal activity against Candida species. at pH 5.8 (percent of resistant species at 256 ug/mL). In short, it runs like this:
as §2

Data set [17] deals with Candida. The experiment in a line: Tested in vitro for antifungal activity against Candida species. at pH 5.8; value ranges from 128 to >256. The essentials: as §5
Data set [18] concerns Candida. The experiment in a line: Tested In vitro for antifungal activity against Candida species. at pH 7.2. The essentials:
as §4

The test system of data set [19] is Candida albicans. The experiment in a line: In vitro antifungal activity against 40 strains of Candida albicans at pH 7.2; (percent of resistant species (R) at 256 ug/mL). The essentials: as §3
Data set [20] concerns Candida albicans. The experiment in a line: In vitro antifungal activity against 40 strains of Candida albicans at pH 7.2; minimum inhibitory concentration; value ranges from <0.25 to 16. The essentials: as §1
Data set [21] deals with Candida. The experiment in a line: Tested In vitro for antifungal activity against Candida species. at pH 7.2; (range is from 0.5 to 1). In short, it runs like this: as §4
Data set [22] relates to Candida. The experiment in a line: Tested in vitro for antifungal activity against Candida species. at pH 5.8; value ranges from <0.25 to 0.25. The essentials:
as §5

Data set [23] relates to Candida albicans. The experiment in a line: In vitro antifungal activity against 40 strains of Candida albicans at pH 5.8; value ranges from <0.25 to 8. In short, it runs like this: as §1

The term MIC denotes the least concentration at which growth counts as inhibited. Read a high MIC as a need for much substance. As usually defined, the MIC50 is the lowest concentration that inhibits either 50% of growth or 50% of the strains tested, depending on the study. Higher therefore signals weaker potency. As usually defined, the MIC90 is an inhibitory concentration at the 90% level, which refers to growth in some studies and to a panel of isolates in others.

Sequence of Lanosterol 14-alpha demethylase (P10613 whole entry): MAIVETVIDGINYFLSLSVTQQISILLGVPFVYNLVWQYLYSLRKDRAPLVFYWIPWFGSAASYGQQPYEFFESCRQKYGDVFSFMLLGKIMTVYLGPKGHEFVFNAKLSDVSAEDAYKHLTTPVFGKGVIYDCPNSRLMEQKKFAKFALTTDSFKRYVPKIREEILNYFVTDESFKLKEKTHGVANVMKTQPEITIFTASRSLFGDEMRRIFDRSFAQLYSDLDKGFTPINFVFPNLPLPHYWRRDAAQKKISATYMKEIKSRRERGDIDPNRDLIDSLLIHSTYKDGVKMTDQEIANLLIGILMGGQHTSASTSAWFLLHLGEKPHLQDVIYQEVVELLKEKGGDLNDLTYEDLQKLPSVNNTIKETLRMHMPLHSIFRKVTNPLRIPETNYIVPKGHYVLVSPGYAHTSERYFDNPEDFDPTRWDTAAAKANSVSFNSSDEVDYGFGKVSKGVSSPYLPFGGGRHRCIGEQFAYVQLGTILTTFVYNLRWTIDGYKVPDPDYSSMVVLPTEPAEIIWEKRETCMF

With `Clc1ccc(-c2c[nH]cc2[C@@H](c2ccc(Cl)cc2Cl)n2cncn2)cc1`, the Range with Candida albicans [1], in the data set with Candida albicans [8], in the data set on Candida [9] and in the data set on Candida [11] was more than 256 µg/mL in each case. Also, the Resistance with Candida [2] was 100%; in the data set with Candida [3] it was 100%; in the data set on Candida albicans [6], 68%; in the data set with Candida albicans [7], 97%. The MIC with Candida albicans [4] came to 209 µg/mL (≈ 519 µM); in the data set on Candida albicans [12], 128 µg/mL (≈ 317 µM). Besides, the MIC50 in the data set with Candida albicans [4], against Candida [10], against Candida [11] and in the data set on Candida albicans [12] was more than 256 µg/mL each time. In addition, the MIC90 in the data set on Candida albicans [4], against Candida [10], with Candida [11] and in the data set with Candida albicans [12] was more than 256 µg/mL each time. Further, the Ratio in data set [5] was 49.

As to `Oc1ccc(-c2c[nH]cc2[C@@H](c2ccc(Cl)cc2Cl)n2ccnc2)cc1`, the Range in the data set with Candida albicans [13] was 256 µg/mL; with Candida albicans [14], 256 µg/mL; in the data set with Candida [17] it was more than 256 µg/mL; with Candida [18] it was 256 µg/mL. The Resistance amounted to 0% in the data set with Candida [15], 67% in the data set with Candida [16], 26% in the data set with Candida albicans [6] and 0% in the data set on Candida albicans [7]. Further, the MIC was 150 µg/mL (≈ 390 µM) in the data set on Candida albicans [4], 256 µg/mL (≈ 666 µM) with Candida [18], 128 µg/mL (≈ 333 µM) against Candida [10] and 77.8 µg/mL (≈ 202 µM) with Candida albicans [12]. Further, the MIC50 is 32 µg/mL (≈ 83.3 µM) against Candida albicans [4], 256 µg/mL (≈ 666 µM) in the data set on Candida [18], more than 256 µg/mL against Candida [10] and 16 µg/mL (≈ 41.6 µM) in the data set with Candida albicans [12]. In addition, the MIC90 is 128 µg/mL (≈ 333 µM) with Candida albicans [4], 256 µg/mL (≈ 666 µM) in the data set with Candida [18], more than 256 µg/mL in the data set on Candida [10] and 256 µg/mL (≈ 666 µM) with Candida albicans [12]. For the same compound, the Ratio in data set [5] was 26.

In the case of `Clc1ccc(COC(Cn2ccnc2)c2ccc(Cl)cc2Cl)c(Cl)c1` (stereo not given) [MICONAZOLE], the Resistance in the data set with Candida [15], with Candida [2], in the data set on Candida albicans [6] and with Candida albicans [19] was 0% throughout. In addition, the MIC came out at 0.57 µg/mL (≈ 1.37 µM) against Candida albicans [4], 0.83 µg/mL (≈ 1.99 µM) in the data set on Candida [18], 0.156 µg/mL (≈ 0.375 µM) in the data set with Candida [10] and 1.16 µg/mL (≈ 2.79 µM) in the data set with Candida albicans [12]. For the same compound, the MIC50 worked out at 0.5 µg/mL (≈ 1.2 µM) in the data set on Candida albicans [4], 1 µg/mL (≈ 2.4 µM) against Candida [18], 0.5 µg/mL (≈ 1.2 µM) against Candida [10] and 0.5 µg/mL (≈ 1.2 µM) in the data set on Candida albicans [12]. Moreover, the MIC90 was 2 µg/mL (≈ 4.81 µM) against Candida albicans [4], 1 µg/mL (≈ 2.4 µM) in the data set on Candida [18], 8 µg/mL (≈ 19.2 µM) in the data set with Candida [10] and 2 µg/mL (≈ 4.81 µM) in the data set with Candida albicans [12]. Moreover, the Range was 16 µg/mL in the data set on Candida albicans [20], 1 µg/mL in the data set on Candida [21], less than 0.25 µg/mL with Candida [22] and less than 8 µg/mL in the data set on Candida albicans [23].
